Columns and labels:
[1] = molecular target: T1, Voltage-gated L-type calcium channel (Homo sapiens, UniProt Q13936+Q13698+Q01668+O60840); test: Inhibition of voltage-dependent L-type calcium channel in human SH-SY5Y cells assessed as protection against glutamate-induced excitotoxicity by measuring recovery of cell viability at 20 uM measured after 24 hrs by alamar blue-based fluorescence method relative to control
[2] = tested on: Aorta; test: Inhibition of calcium-induced contraction in K+-depolarized guinea pig aortic strips at 10^-4 M relative to control; format: tissue-based; settings: Cavia porcellus
[3] = tested on: Left cardiac atrium; test: Negative inotropic activity in guinea pig left atrium assessed as decrease in developed tension at 10^-5 M relative to control; design: scale not given: the % may be the effect or the level left; settings: 10 µM
[4] = molecular target: T2, Voltage-gated L-type calcium channel (Rattus norvegicus, UniProt P22002+Q02485+P27732); test: (§1) Inhibition of voltage-dependent L-type calcium channel in Wistar rat brain slices assessed as protection against oxygen glucose deprivation/reperfusion-induced injury by measuring recovery of LDH release at 20 uM administered at onset of reperfusion period measured after 90 mins by spectrophotometric assay relative to control; design: scale not given: the % may be the effect or the level left; settings: 1.5 h
[5] = tested on: Right cardiac atrium; test: Negative chronotropic activity in guinea pig spontaneously beating right atrium assessed as decrease in atrial rate at 5 x 10^-6 M relative to control; format: ADME, tissue-based, Cavia porcellus; design: scale not given: the % may be the effect or the level left; settings: 5 µM
[6] = molecular target: T2, Voltage-gated L-type calcium channel; test: as §1, with “edema formation” for “LDH release”, “mins” for “mins by spectrophotometric assay”; design: scale not given: the % may be the effect or the level left; settings: 1.5 h
[7] = tested on: Aorta; test: Inhibition of calcium-induced contraction in K+-depolarized guinea pig aortic strips; format: ADME, tissue-based; settings: Cavia porcellus
[8] = molecular target: T1, Voltage-gated L-type calcium channel; test: as §1, with “human U373MG cells” for “Wistar rat brain slices”, “cell viability” for “LDH release”, “1” for “20”, “16 hrs” for “90 mins”, “alamar blue” for “spectrophotometric”; format: cell-based
Procedure, shortened: (§2)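 U-373 MG astrocytoma cells seeded at 30000 cells/ml and grown 24 or 48 h (37 °C/5% CO2). OGD: 24 h at 37 °C in glucose-free DMEM pre-bubbled with 95% N2/5% CO2, in a sealed nitrogen-flushed chamber. Then 16 h reperfusion in normal medium; compounds added at reperfusion, diluted from DMSO stock (DMSO ≤0.1%). Viability by alamarBlue, 4 h at 37 °C, fluorescence ex 530–560/em 590 nm. Expressed as % recovery from injury, mean ± S.E. of ≥3 experiments in sixuplicate.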

[9] = tested on: Left cardiac atrium; test: Negative inotropic activity in guinea pig left atrium assessed as decrease in developed tension at 0.001 to 100 uM relative to control; format: ADME, tissue-based; settings: Cavia porcellus
[10] = molecular target: T1, Voltage-gated L-type calcium channel; test: Inhibition of voltage-dependent L-type calcium channel in human SH-SY5Y cells assessed as protection against glutamate-induced excitotoxicity by measuring recovery of cell viability at 1 uM measured after 24 hrs by alamar blue-based fluorescence method relative to control
[11] = tested on: Right cardiac atrium; test: Negative chronotropic activity in guinea pig spontaneously beating right atrium assessed as decrease in atrial rate; format: tissue-based; settings: Cavia porcellus
[12] = Selectivity ratio of EC50 for negative chronotropic activity in guinea pig spontaneously beating right atrium to EC50 for negative inotropic activity in guinea pig left atrium; format: ADME, tissue-based, Cavia porcellus
[13] = molecular target: T1, Voltage-gated L-type calcium channel; test: as §1, with “human U373MG cells” for “Wistar rat brain slices”, “cell viability” for “LDH release”, “16 hrs” for “90 mins”, “alamar blue” for “spectrophotometric”; format: cell-based; procedure, shortened: as §2
[14] = tested on: Right cardiac atrium; test: Negative inotropic activity in guinea pig right atrium assessed as decrease in developed tension at 5 x 10^-5 M relative to control; format: ADME, tissue-based, Cavia porcellus; design: scale not given: the % may be the effect or the level left; settings: 50 µM
[15] = tested on: Left cardiac atrium (Cavia porcellus); test: Negative inotropic activity in guinea pig left atrium assessed as decrease in developed tension
[16] = tested on: Aorta; test: Inhibition of calcium-induced contraction in K+-depolarized guinea pig aortic strips at 10^-5 M relative to control; format: tissue-based; settings: Cavia porcellus
[17] = tested on: Right cardiac atrium; test: Negative chronotropic activity in guinea pig spontaneously beating right atrium assessed as decrease in atrial rate at 10^-5 M relative to control; format: ADME, tissue-based, Cavia porcellus; design: scale not given: the % may be the effect or the level left; settings: 10 µM
[18] = tested on: Right cardiac atrium; test: Negative chronotropic activity in guinea pig spontaneously beating right atrium assessed as decrease in atrial rate at 10^-7 M relative to control; format: ADME, tissue-based, Cavia porcellus; design: scale not given: the % may be the effect or the level left; settings: 0.1 µM
[19] = tested on: Left cardiac atrium; test: Negative inotropic activity in guinea pig left atrium assessed as decrease in developed tension at 10^-4 M relative to control; format: ADME, tissue-based, Cavia porcellus; design: scale not given: the % may be the effect or the level left; settings: 100 µM
[20] = tested on: Right cardiac atrium; test: Negative inotropic activity in guinea pig right atrium assessed as decrease in developed tension at 10^-7 M relative to control; format: ADME, tissue-based, Cavia porcellus; design: scale not given: the % may be the effect or the level left; settings: 0.1 µM
[21] = tested on: Right cardiac atrium; test: Negative chronotropic activity in guinea pig spontaneously beating right atrium assessed as decrease in atrial rate at 5 x 10^-7 M relative to control; format: ADME, tissue-based, Cavia porcellus; design: scale not given: the % may be the effect or the level left; settings: 0.5 µM
[22] = tested on: Aorta; test: Inhibition of calcium-induced contraction in K+-depolarized guinea pig aortic strips at 10^-7 M relative to control; format: tissue-based; settings: Cavia porcellus
[23] = tested on: Left cardiac atrium; test: Negative inotropic activity in guinea pig left atrium assessed as decrease in developed tension at 5 x 10^-6 M relative to control; format: ADME, tissue-based, Cavia porcellus; design: scale not given: the % may be the effect or the level left; settings: 5 µM
[24] = tested on: Right cardiac atrium; test: Negative chronotropic activity in guinea pig spontaneously beating right atrium assessed as decrease in atrial rate at 10^-6 M relative to control; format: ADME, tissue-based, Cavia porcellus; design: scale not given: the % may be the effect or the level left; settings: 1 µM
[25] = tested on: Left cardiac atrium; test: Negative inotropic activity in guinea pig left atrium assessed as decrease in developed tension at 5 x 10^-7 M relative to control; format: ADME, tissue-based, Cavia porcellus; design: scale not given: the % may be the effect or the level left; settings: 0.5 µM
[26] = tested on: Aorta; test: Inhibition of calcium-induced contraction in K+-depolarized guinea pig aortic strips at 5 x 10^-6 M relative to control; format: tissue-based; settings: Cavia porcellus
[27] = tested on: Left cardiac atrium; test: Negative inotropic activity in guinea pig left atrium assessed as decrease in developed tension at 5 x 10^-5 M relative to control; format: ADME, tissue-based, Cavia porcellus; design: scale not given: the % may be the effect or the level left; settings: 50 µM
[28] = tested on: Right cardiac atrium; test: Negative chronotropic activity in guinea pig right atrium assessed as decrease in atrial rate at 5 x 10^-6 M relative to control; design: scale not given: the % may be the effect or the level left; settings: 5 µM
[29] = tested on: Right cardiac atrium; test: Negative inotropic activity in guinea pig right atrium assessed as decrease in developed tension at 10^-5 M relative to control; format: ADME, tissue-based, Cavia porcellus; design: scale not given: the % may be the effect or the level left; settings: 10 µM
[30] = tested on: Right cardiac atrium; test: Negative chronotropic activity in guinea pig spontaneously beating right atrium assessed as decrease in atrial rate at 5 x 10^-5 M relative to control; format: tissue-based, Cavia porcellus; design: scale not given: the % may be the effect or the level left; settings: 50 µM
[31] = tested on: Right cardiac atrium; test: Negative inotropic activity in guinea pig right atrium assessed as decrease in developed tension at 10^-4 M relative to control; format: ADME, tissue-based, Cavia porcellus; design: scale not given: the % may be the effect or the level left; settings: 100 µM
[32] = tested on: Right cardiac atrium; test: Negative chronotropic activity in guinea pig spontaneously beating right atrium assessed as decrease in atrial rate at 10^-4 M relative to control; format: ADME, tissue-based, Cavia porcellus; design: scale not given: the % may be the effect or the level left; settings: 100 µM

SMILES	EC50 [9]	EC50 [11]	EC50 [15]	Activity [1]	inhibition at 100 µM [2]	Activity [4]	Activity [6]	Activity [8]	Activity [10]	Ratio EC50 [12]	Activity [13]	further results
CCOC(=O)C1=C(C)NC(C)=C(C(=O)OCC)C1c1c(-c2cc(F)c(F)cc2F)nc2sccn12	160 nM	1240 nM	–	54.7%	62%	< 5%	< 5%	7.4%	< 5%	< 10	30.6%	Activity [3]: 78%; Activity [5]: 93%; IC50 [7]: 5570 nM
CCOC(=O)C1=C(C)NC(C)=C(C(=O)OCC)C1c1c(-c2ccc(OC(F)(F)F)cc2)nc2sc(Br)cn12	93 nM	–	1000 nM	49.8%	–	–	–	14.2%	< 5%	–	23.8%	Activity [14]: 85%; Activity [3]: 62%; inhibition at 10 µM [16]: 5%; Activity [17]: 35%
COC(=O)C1=C(C)NC(C)=C(C(=O)OC)C1c1ccccc1[N+](=O)[O-] [NIFEDIPINE]	–	39 nM	–	101.6%	–	–	–	34.4%	55%	–	73.7%	Activity [18]: 85%; Activity ([3]; Left cardiac atrium): 97%; Activity ([4]; Brain): 72.3%; Activity ([6]; Brain): 95.7%
CCOC(=O)C1=C(C)NC(C)=C(C(=O)OCC)C1c1c(-c2ccc(Cl)cc2)nc2sccn12	97 nM	–	19 nM	44.4%	43%	–	–	< 5%	6.8%	–	< 5%	Activity [19]: 61%; Activity [20]: 79%; Activity [21]: 38%
CCOC(=O)C1=C(C)NC(C)=C(C(=O)OCC)C1c1c(-c2ccc(F)cc2)nc2sccn12	64 nM	1650 nM	–	59.3%	–	72.4%	89.4%	36.6%	42.6%	25 to 56	43.6%	inhibition at 0.1 µM [22]: 6%; Activity [21]: 91%; Activity [23]: 79%
CCOC(=O)C1=C(C)NC(C)=C(C(=O)OCC)C1c1c(-c2ccc([N+](=O)[O-])cc2)nc2sc(F)cn12	24 nM	–	77 nM	51.1%	13%	23.3%	76.4%	22.2%	28.8%	–	28.5%	Activity [25]: 78%; Activity [17]: 20%; Activity [28]: 67%
CCOC(=O)C1=C(C)NC(C)=C(C(=O)OCC)C1c1c(-c2cc([N+](=O)[O-])c(Cl)cc2Cl)nc2sc(Cl)cn12	81 nM	–	220 nM	40.7%	17%	–	–	16.5%	40.8%	–	15.4%	Activity [29]: 82%; Activity [30]: 37%; Activity [27]: 86%

More lines, main results first:

EC50 [9]	EC50 [11]	EC50 [15]	SMILES	Activity [1]	inhibition at 100 µM [2]	Activity [4]	Activity [6]	Activity [8]	Activity [10]	Ratio EC50 [12]	Activity [13]	further results
21 nM	100 nM	–	CCOC(=O)C1=C(C)NC(C)=C(C(=O)OCC)C1c1c(-c2ccc(F)c(F)c2)nc2sccn12	50.7%	14%	20.5%	80.5%	< 5%	37.4%	< 10	< 5%	Activity [24]: 77%; Activity [25]: 83%
1270 nM	4.3 nM	–	CCOC(=O)C1=C(C)NC(C)=C(C(=O)OCC)C1c1c(-c2ccc(Br)c([N+](=O)[O-])c2)nc2sccn12	59.2%	–	< 5%	< 5%	< 5%	< 5%	–	32.4%	Activity [18]: 90%; inhibition at 5 µM [26]: 41%; Activity [27]: 53%
26 nM	120 nM	–	CCOC(=O)C1=C(C)NC(C)=C(C(=O)OCC)C1c1c(-c2cc(OC)ccc2OC)nc2sc(Br)cn12	57.6%	22%	< 5%	< 5%	< 5%	< 5%	< 10	29.32%	Activity [24]: 94%; Activity [23]: 69%
300 nM	1670 nM	–	COC(=O)C1=C(C)NC(C)=C(C(=O)OC)C1c1c(-c2cc(Br)c(OC)cc2OC)nc2sccn12	< 5%	34%	–	–	< 5%	< 5%	25 to 56	< 5%	Activity [5]: 74%; Activity [23]: 63%
1370 nM	–	2170 nM	CCOC(=O)C1=C(C)NC(C)=C(C(=O)OCC)C1c1c(-c2ccc([N+](=O)[O-])cc2)nc2sc(Cl)cn12	< 5%	12%	–	–	10.3%	< 5%	–	26.1%	Activity [19]: 74%; Activity [31]: 79%; Activity [32]: 25%

From ChEMBL document CHEMBL4385592, “4-Imidazo[2,1-b]thiazole-1,4-DHPs and neuroprotection: preliminary study in hits searching” (Eur J Med Chem, 2019)
